Screening data deposited in PubChem BioAssay by Sanford-Burnham Center for Chemical Genomics.
This is a sample that favours compounds with a hit; in the whole collection about 0.79% have one here.
bIAP inhibitor: bovine intestinal alkaline phosphatase inhibitors, primary screen, selectivity assay for TNAP inhibitor project, biochemical, bovine IAP, CDP-star luminescence; alkaline phosphatase, intestinal [Bos taurus]; purified bovine IAP, 30 min; inhibition, % at 20 µM; 190,000 tested, under 10 active;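 active = over 50% inhibition of intestinal alkaline phosphatase at 20 µM in the single-dose screen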
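Incubation: 30 min reaction at room temperature / Material: purified bovine intestinal alkaline phosphatase (IAP) enzyme / Input: enzyme at 1/65,000,000 dilution / Dosing: 20 µM single dose / Signal: CDP-star luminescence signal / Reagent: CDP-star chemiluminescent phosphatase substrate, 30 µM final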
mIAP block: inhibitors of mouse IAP, primary screen, biochemical, luminescence, uHTS | intestinal alkaline phosphatase [Mus musculus] | purified mouse IAP, CDP-Star luminescence, 30 min | inhibition, % at 10 µM | actives 0.2% (n = 330,000) | AID 2806, 2010;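 active = inhibition of at least 40% at 10 µM in the primary screen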;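 also: plate controls were DMSO with enzyme for no effect and no enzyme wells for full effect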
hIAP block: human IAP inhibitors, primary screen, biochemical, luminescence, uHTS; purified IAP, CDP-Star luminescence, 30 min; inhibition, % at 10 µM; actives 0.12% (n = 330,000); AID 2544, 2010;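 active = inhibition reaching a set limit with compound at 10 µM in the primary screen, cut at about 35% in these data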;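 also: plate controls were DMSO wells with enzyme for no effect and no-enzyme buffer wells for full effect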
Target sequence (P09923 whole entry, looked up): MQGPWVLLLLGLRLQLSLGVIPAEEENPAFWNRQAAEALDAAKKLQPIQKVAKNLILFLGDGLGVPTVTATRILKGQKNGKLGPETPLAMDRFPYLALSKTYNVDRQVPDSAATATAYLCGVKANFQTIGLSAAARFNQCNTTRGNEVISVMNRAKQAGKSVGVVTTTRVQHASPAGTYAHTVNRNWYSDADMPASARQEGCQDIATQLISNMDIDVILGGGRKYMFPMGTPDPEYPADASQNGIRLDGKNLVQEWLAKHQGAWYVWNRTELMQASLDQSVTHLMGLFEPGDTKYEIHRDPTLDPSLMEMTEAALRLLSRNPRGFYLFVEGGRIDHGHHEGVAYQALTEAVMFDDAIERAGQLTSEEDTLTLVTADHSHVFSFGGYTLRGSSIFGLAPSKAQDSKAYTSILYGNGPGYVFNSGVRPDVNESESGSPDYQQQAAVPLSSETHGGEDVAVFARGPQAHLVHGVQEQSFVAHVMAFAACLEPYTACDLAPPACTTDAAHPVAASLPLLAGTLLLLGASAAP
hIAP activ: human IAP activators, primary screen, biochemical, luminescence, uHTS | Intestinal-type alkaline phosphatase (Homo sapiens), P09923 | purified human IAP, CDP-Star luminescence, 30 min; hits give high values; 1 = vehicle-only enzyme, 0 = enzyme-free background | activation factor at 10 µM | actives 0.16% (n = 330,000);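 active = activation factor of the enzyme at least 2-fold when tested at 20 µM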
mIAP act: activators of mouse IAP, primary screen, biochemical, luminescence, uHTS; intestinal alkaline phosphatase [Mus musculus]; muIAP, CDP-Star luminescence, 30 min; hits give high values; 1 = vehicle-only enzyme signal, 0 = enzyme-free wells; activation factor at 10 µM; actives 0.24% (n = 330,000); AID 2805, 2010;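 active = activation factor of at least 2 at 20 µM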
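also added = chemiluminescent substrate CDP-Star | test system = mouse IAP enzyme | signal = chemiluminescence readout | compound = DMSO-dissolved test compounds | incubation = 30 min at room temperature | benchmarks = DMSO wells, no-enzyme wells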
bIAP activator: bovine intestinal alkaline phosphatase activators, primary screen, biochemical, bovine IAP, CDP-star luminescence; actives 0.17% (n = 200,000); alkaline phosphatase, intestinal [Bos taurus]; activation factor at 20 µM; purified bovine IAP, 30 min; hits give high values; fold of DMSO-control signal, blank-subtracted;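 active = activation factor of 2 or more at 20 µM, a signal rise over negative controls twice the positive control's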
Numbers without * were called inactive; i = inactive; . = no result given.

SMILES	bIAP inhibitor	mIAP block	hIAP block	hIAP activ	mIAP act	bIAP activator
Cc1nnc(NC(=O)C2CC(=O)N(c3ccc4c(c3)OCCO4)C2)s1 (stereo unspecified)	.	-1	-2	1	1	.
CC(C)N(C(=O)[C@H]1CC(CC(=O)NCc2cccc(C(F)(F)F)c2)C(=O)N2CCc3c([nH]c4ccccc34)[C@]12C)C(C)C (stereo partly specified)	.	-10	-1	1	1.1	.
O=C(NCc1ccco1)c1nc2c(nnn2Cc2cccc(Cl)c2)c(=O)[nH]1	-3	-9	-24	1.2	1.1	1
CCn1c(SCc2nc3ccccc3[nH]2)nnc1-c1ccccc1OC	-133	2	13	0.87	0.98	2.3*
O=C(NCCc1ccccc1)c1n[nH]c2ccccc12	-96	-2	19	0.81	1	2*
COc1ccc(NC(=O)CC(=O)Nc2ccc(OC)cc2)cc1	.	-10	-3	1	1.1	.
O=C(CN(c1cccc(C(F)(F)F)c1)S(=O)(=O)c1ccc(Cl)c([N+](=O)[O-])c1)NCc1ccc(F)cc1	-2	9	-1	1	0.91	1
CCC(C)NC(=O)c1ccc(C)c(NC(=O)C2=C(C)OCCS2)c1 (stereo unspecified)	.	-2	-7	1.1	1	.
COc1cccc(CNC(=O)CSCc2cnn(-c3ccccc3)c2-n2cccc2)c1OC	-131	-2	-22	1.2	1	2.3*
CC(C)CCNC(=S)Nc1ccc(Br)cc1	-4	-124	-17	1.2	2.2*	1
COc1ccc(Cc2nc3ccc(C(=O)NCc4ncc(C)[nH]4)cc3o2)cc1OC	.	50*	6	0.94	0.5	.
S=C(NCc1cccnc1)Nc1cc(Cl)cc(Cl)c1	.	-109	8	0.92	2.1*	.
CCN(CC)c1nc(OCCNC(=O)Nc2ccccc2)nc(N(CC)CC)n1	-42	-148	-11	1.1	2.5*	1.4
Cc1oc(S(=O)(=O)N2CCCCC2)cc1NC(=O)Nc1ccc(Cl)cc1	.	-156	-35	1.4	2.6*	.
O=C(CNC(=O)c1nc[nH]c1C(=O)N1CCN(c2ccccc2)CC1)OCc1ccccc1	.	6	7	0.93	0.94	.
CCOc1cc(/C=C2/N=C(C)C(C(=O)OC)=C2O)ccc1O	.	42*	17	0.83	0.58	0.4
COc1cccc(NC(=O)C2CCN(S(=O)(=O)c3ccc4c(c3)OCCO4)CC2)c1	-152	-49	16	0.84	1.5	2.5*
COc1cc(NC(=O)CSCc2cnn(-c3ccccc3)c2-n2cccc2)cc(OC)c1	-305	-25	-18	1.2	1.3	4.1*
O=C(CCc1ccccc1Cl)NC1CCCN(c2ccc(C(F)(F)F)cn2)C1 (stereo unspecified)	.	-11	-28	1.3	1.1	.
Cc1nn(Cc2ccc(Cl)cc2Cl)c(C)c1NC(=O)NC12CC3CC(CC(C3)C1)C2	-34	-112	12	0.88	2.1*	1.3
O=C(Nc1nnc(-c2ccc3c(c2)OCCO3)o1)C1CCCCC1	-7	13	-3	1	0.87	1.1
COc1ccc(CNc2ccc(C)c(C)c2)cc1	8	-1	-4	1	1	0.9
CCCCN1C(=O)/C(=C/C=C2\Oc3ccccc3N2CC)SC1=S	31	.	.	.	.	0.7
Cc1ccc(S(=O)(=O)N(C)C)cc1NC(=O)COC(=O)c1ccc2c(=O)n3c(nc2c1)CCC3	.	0	16	0.84	1	.
CCCC(=O)Nc1ccc(C(=O)N/N=C/c2ccc([N+](=O)[O-])o2)cc1	-38	40*	-28	1.3	0.6	1.4
SMILES	bIAP inhibitor	mIAP block	hIAP block	hIAP activ	mIAP act	bIAP activator
COCC1CCCC1OS(N)(=O)=O (stereo unspecified)	.	-7	-47	1.5	1.1	.
O=C(Nc1ccc(Cl)cc1)NC1CCCC1Cc1ccco1 (stereo unspecified)	-10	-178	-16	1.2	2.8*	1.1
CC[n+]1ccccc1/C=C1\Sc2ccc(C)cc2N1C	.	9	-9	1.1	0.91	.
COc1cccc(NC(=O)NC2CCN(Cc3nnnn3Cc3ccc4c(c3)OCO4)CC2)c1	.	-150	-48	1.5	2.5*	.
CC1CCCCN1C(=O)CSc1nnc(Cc2ccccc2)n1C (stereo unspecified)	-108	-2	12	0.88	1	2.1*
OCc1nc2ccccc2n1C/C=C/c1ccccc1	-125	-2	-14	1.1	1	2.2*
CC1Cc2ccccc2N1C(=O)CSc1nnc(Cc2ccccc2)n1CCc1ccccc1 (stereo unspecified)	-442	.	.	.	.	5.4*
CCOC(=O)C1=CN(Cc2ccco2)S(=O)(=O)N(C)C1c1ccc(F)c(Cl)c1 (stereo unspecified)	.	13	.	.	0.87	.
C1CCC(c2nn3c(-c4n[nH]c5c4CCC5)nnc3s2)CC1	-334	2	-1	1	0.98	4.3*
CCCCc1c(O)nc(SCC(=O)NC(C)(C)C)n(-c2ccccc2C)c1=O	3	42*	-6	1.1	0.58	1
NC(=O)c1ccc(NC(=O)CSc2nnc(-c3ccc4c(c3)OCO4)o2)cc1	.	6	-12	1.1	0.94	.
CCOC(=O)N1CCN(C(=O)c2noc(C(C)C)c2[N+](=O)[O-])CC1	5	1	21	0.79	0.99	1
CC1CC(C)CN(S(=O)(=O)c2ccc(NC(=O)[C@@H]3CCCN3C(=O)c3cccs3)cc2)C1 (stereo partly specified)	.	50*	11	0.89	0.5	.
CCS(=O)(=O)Nc1ccc(C2=NN(C(=O)c3ccco3)C(c3ccc(Cl)o3)C2)cc1 (stereo unspecified)	.	0	-13	1.1	1	.
COc1ccc(OC)c(NC(=O)C2CCN(Cc3cnn(-c4ccccc4)c3-n3cccc3)CC2)c1	-14	-10	3	0.97	1.1	1.1
Cc1ccsc1C(=O)Nc1ccc2c(c1)OCCO2	-110	-4	6	0.94	1	2.1*
COc1cccc(CNC(=O)CCC2CCCN(C(=O)c3cc(C4CC4)[nH]n3)C2)c1 (stereo unspecified)	-123	-10	-32	1.3	1.1	2.2*
Cc1ccc(/C=C/C(=O)NC2=NCCS2)cc1	38	-2	41*	0.59	1	0.6
C[C@@H]1CN([C@H](C)CO)C(=O)Cc2cc(NC(=O)Nc3ccccc3)ccc2O[C@@H]1CN(C)Cc1ccc2c(c1)OCO2	.	-113	-9	1.1	2.1*	.
Cc1ccc(-n2nc(C)c(C(=O)Nc3cccc(C(=O)NC4CC4)c3)n2)c(C)c1	.	-16	-17	1.2	1.2	.
Cc1nnc(SCC(=O)Nc2cc(Cl)ccc2Cl)n1CC1CCCO1 (stereo unspecified)	.	-1	2	0.98	1	.
Cc1ccc(C)n1-c1ccc(C(=O)NN)s1	-110	-13	-21	1.2	1.1	2.1*
COc1ccc(C(=O)NCc2ccccc2CN2CCCC2)cc1S(=O)(=O)N1CCOCC1	.	11	17	0.83	0.89	.
Cc1ccc(-n2ncc(C(=O)Nc3cc(Cl)cc(Cl)c3)c2C2CCNCC2)cc1C	i	.	.	.	.	6.1*
